Laboratory results: article PMC3100537 (Biochemistry, 2011)
Values joined by “and” are separate entries in the source; they are usually repeats but may differ in a detail not shown here. Equal entries are not always repeated.

Legend:
[1] = Non-denaturing gradient gel electrophoresis; format: physicochemical; conditions: Native-PAGE 4–20% Tris-glycine gel; stock solutions 1 mg/ml PBS, pH 7.4; 3 μg per well
[2] = Circular dichroism spectroscopy, secondary structure; format: physicochemical
How it was run: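 Lipid-free peptide in 10 mM sodium phosphate, pH 7.4, at 25°C; 2 mg/ml stock diluted in the same buffer to 6–310 μM (18–1000 μg/ml). Four scans at 20 nm/min averaged per concentration. α-Helicity derived from molar ellipticity at 222 nm; [θ]222/[θ]208 ratio plotted against concentration. For TFE, 0.2 mg/ml peptide held ±50% TFE for 30 min at 25°C before scanning (n=3).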

physchem = conditions: pH 7.4, aqueous buffer
[3] = Gel-filtration chromatography; format: physicochemical
How it was run: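 Size-exclusion FPLC on Superdex 75 or Superdex Peptide columns equilibrated in PBS (10 mM phosphate, 150 mM NaCl, pH 7.4), run at 0.5 ml/min at room temperature. 0.2 ml of peptide stock (0.125 to 140 mg/ml; concentration set by A280) injected, with elution read at 280 or 215 nm. Columns calibrated with molecular weight standards. Stocks also run after 2 years' sterile storage at 4°C or 24 h at 37°C.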

[4] = Small angle X-ray scattering; format: physicochemical
How it was run: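 Concentration-scaled intensity at q = 0 converted to mass by calibration against lysozyme, xylanase and BSA. Ab initio shape from ten averaged modelling runs. Two independent peptide preparations measured.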

[5] = DMS cross-linking / SDS-PAGE of self-associated forms; format: physicochemical; conditions: 20-fold molar excess DMS, 3 h, 25 °C; SDS-PAGE 10–20% Tricine gel
How it was run: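 Peptide at various concentrations reacted with 20-fold molar excess dimethylsuberimidate for 3 h at 25°C, then quenched with 50 mM Tris-HCl. Mixed with SDS loading buffer, boiled 1 min, and run on 10–20% Tris-Tricine SDS-PAGE. Protein stain visualized cross-linked species, sized against 1.7–40 kDa markers.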

J774 mouse macrophages = conditions: lipid-free peptide; cited from earlier work

Row | Substance | migration form on non-denaturing gel (aggregation) [1] | α-helical content, presence of 50% TFE ([2]; 0.2 mg/ml, 50% TFE) [%] | α-helical content, absence of TFE ([2]; 0.2 mg/ml, no TFE) [%] | solubility (physchem) [mg/mL] | gel-filtration profile after prolonged storage ([3]; 2 years in PBS at 4 °C under sterile conditions, data not shown) | concentration at which monomeric ATI-5261 predominated ([3]; FPLC (Superdex 75 and Peptide columns) and SDS-PAGE/DMS cross-linking) [µg/mL] | concentration at which peptide monomers were predominant ([3]; FPLC, allowing for ~10-fold dilution on the columns, PBS pH 7.4) [µg/mL] | MW of the peptide assembly by FPLC ([3]; Superdex Peptide 10/300 GL column, 1 mg peptide/ml, PBS, A215, calibrated with (Gly)6, aprotinin, ribonuclease A) [kDa] | gel-filtration profile after incubation at 37 °C ([3]; incubation at 37 °C for 24 h, data not shown) | SAXS MW relative to monomeric weight of the peptide (3230 Da) ([4]; 2–8 mg/ml PBS pH 7.4) | aggregation detected from X-ray intensity profiles ([4]; peptide at 2–8 mg/ml PBS) | concentration range of dissociation of the tetrameric assembly to monomers [5] [mg/ml] | α-helical content, extensively diluted sample ([2]; 6 μM, i.e. 18 μg/ml, 10 mM phosphate buffer pH 7.4, 25 °C) [%] | α-helical content with 50% TFE compared to controls with no TFE ([2]; 0.2 mg/ml, 10 mM phosphate pH 7.4, 30 min TFE at 25 °C, n=3) | 222/208 ellipticity ratio ([2]; 50% TFE) | α-helical content ([2]; lipid-free peptide, 10 mM phosphate buffer pH 7.4, 25 °C, 0.2 mg/ml (62 μM), from molar ellipticity at 222 nm, mean ± SD, n=4) [%] | concentration of saturation in cholesterol efflux (J774 mouse macrophages) [µg/mL]
1 | Ac-DWFKAFYDKVAEKFKEAF-NH2 [peptide 4F, reference compound] | aggregated as high molecular weight (HMW) species | 49 | 28 | ~1 | – | – | – | – | – | – | – | – | – | – | – | – | –
2 | Ac-EVRSKLEEWFAAFREFAEEFLARLKS-NH2 [ATI-5261] | low molecular weight (LMW) band | – | – | – | not altered | ≤ 25 | < 25 | 12.8 | not altered | ~4 times and 4.1 times | Little or no aggregation | 0.5 to 0.025 | 82.6 | remained unchanged | < 1 | 74.1±6.8 | 3
